Measured values reported in ChEMBL document CHEMBL1641412, “Synthesis and 11β hydroxysteroid dehydrogenase 1 inhibition of thiazolidine derivatives with an adamantyl group” (Bioorg Med Chem Lett, 2011).

Key:
[1] = molecular target: 11-beta-hydroxysteroid dehydrogenase 1 (Homo sapiens, UniProt P28845); test: Inhibition of human 11beta-HSD1 expressed in CHO cells after 3 hrs by HTRF cortisol assay; format: cell-based
[2] = Metabolic stability in human liver microsomes after 30 mins; format: ADME, Microsome; details: read-out: Stability
[3] = molecular target: T1, 11-beta-hydroxysteroid dehydrogenase type 2 (Homo sapiens) (UniProt P80365); test: Inhibition of human 11beta-HSD2 expressed in HEK293 cells at 10 uM after 24 hrs by HTRF cortisol assay; format: cell-based
T1 sequence (whole entry): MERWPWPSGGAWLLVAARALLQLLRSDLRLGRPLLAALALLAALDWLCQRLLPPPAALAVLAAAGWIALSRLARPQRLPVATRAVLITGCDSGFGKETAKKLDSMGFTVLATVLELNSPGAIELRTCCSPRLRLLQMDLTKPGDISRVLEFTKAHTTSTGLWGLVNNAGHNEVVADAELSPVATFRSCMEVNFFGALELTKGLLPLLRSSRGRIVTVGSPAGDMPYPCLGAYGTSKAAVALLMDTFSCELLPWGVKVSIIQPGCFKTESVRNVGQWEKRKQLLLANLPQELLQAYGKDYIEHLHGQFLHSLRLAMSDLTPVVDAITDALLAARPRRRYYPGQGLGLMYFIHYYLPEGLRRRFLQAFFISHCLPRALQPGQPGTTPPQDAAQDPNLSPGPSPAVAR

[4] = molecular target: 11-beta-hydroxysteroid dehydrogenase 1 (Mus musculus, UniProt P50172); test: Inhibition of mouse 11beta-HSD1 expressed in CHO cells after 3 hrs by HTRF cortisol assay; format: cell-based
Chain of 11-beta-hydroxysteroid dehydrogenase 1 (Mus musculus, UniProt P50172) (P50172 whole entry): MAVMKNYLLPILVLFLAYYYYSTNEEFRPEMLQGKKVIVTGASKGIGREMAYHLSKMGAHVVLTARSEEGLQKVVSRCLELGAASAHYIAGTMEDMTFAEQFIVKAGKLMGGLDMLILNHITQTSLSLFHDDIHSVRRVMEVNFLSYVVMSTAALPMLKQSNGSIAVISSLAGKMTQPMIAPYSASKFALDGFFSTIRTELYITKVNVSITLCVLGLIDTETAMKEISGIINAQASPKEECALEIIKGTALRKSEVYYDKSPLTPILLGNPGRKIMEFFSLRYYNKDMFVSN

[5] = Oral bioavailability in po dosed rat; format: ADME, organism-based; details: in vivo
CYP3A4 = CYP3A4 (Homo sapiens, UniProt P08684); test: Inhibition of CYP3A4 at 10 uM; format: ADME
Chain of CYP3A4 (P08684 whole entry): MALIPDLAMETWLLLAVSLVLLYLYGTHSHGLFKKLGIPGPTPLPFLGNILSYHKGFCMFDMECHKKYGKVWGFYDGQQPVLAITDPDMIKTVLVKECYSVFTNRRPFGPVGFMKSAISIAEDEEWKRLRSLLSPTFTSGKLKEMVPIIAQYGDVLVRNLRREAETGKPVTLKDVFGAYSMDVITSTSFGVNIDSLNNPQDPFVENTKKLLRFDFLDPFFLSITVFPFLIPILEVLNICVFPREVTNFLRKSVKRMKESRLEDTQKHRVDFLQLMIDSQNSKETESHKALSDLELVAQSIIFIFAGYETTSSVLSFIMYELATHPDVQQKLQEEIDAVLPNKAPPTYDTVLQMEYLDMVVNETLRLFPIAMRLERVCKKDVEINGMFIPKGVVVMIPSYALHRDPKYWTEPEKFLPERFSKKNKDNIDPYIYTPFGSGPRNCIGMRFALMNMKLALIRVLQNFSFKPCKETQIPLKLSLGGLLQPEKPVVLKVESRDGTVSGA

[6] = Cmax in po dosed rat; format: ADME, organism-based; design: route oral; details: in vivo
Mus musculus [7] = test: In vivo inhibition of 11beta-HSD1 in C57/BL6 mouse lnguinal fat pad assessed as cortisol product at 40 mg/kg, po after 2 hrs by ELISA; format: functional; details: C57Bl/6, Fat pad
[8] = Clearance in po dosed rat; format: ADME, organism-based; details: in vivo
CYP2C19 = CYP2C19 (Homo sapiens, UniProt P33261); test: Inhibition of CYP2C19 at 10 uM; format: ADME
Chain of CYP2C19 (P33261 whole entry): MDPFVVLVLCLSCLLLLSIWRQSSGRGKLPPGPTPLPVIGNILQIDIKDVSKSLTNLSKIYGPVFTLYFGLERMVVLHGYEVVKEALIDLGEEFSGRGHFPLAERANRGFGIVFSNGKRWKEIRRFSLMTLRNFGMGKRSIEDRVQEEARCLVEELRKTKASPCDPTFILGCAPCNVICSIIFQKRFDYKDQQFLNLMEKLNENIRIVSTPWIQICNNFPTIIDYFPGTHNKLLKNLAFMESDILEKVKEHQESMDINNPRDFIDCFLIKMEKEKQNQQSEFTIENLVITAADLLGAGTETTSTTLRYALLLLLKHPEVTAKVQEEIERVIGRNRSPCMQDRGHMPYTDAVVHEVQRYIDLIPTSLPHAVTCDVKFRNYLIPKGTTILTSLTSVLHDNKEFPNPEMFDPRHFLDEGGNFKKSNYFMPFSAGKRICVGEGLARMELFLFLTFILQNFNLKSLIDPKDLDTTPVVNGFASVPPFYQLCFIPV

Mus musculus [9] = test: In vivo inhibition of 11beta-HSD1 in C57Bl/6 mouse liver assessed as cortisol product at 40 mg/kg, po after 2 hrs by ELISA; format: functional; details: C57Bl/6, 2 h
CYP2D6 = CYP2D6 (Homo sapiens, UniProt P10635); test: Inhibition of CYP2D6 at 10 uM; format: ADME
Chain of CYP2D6 (P10635 whole entry): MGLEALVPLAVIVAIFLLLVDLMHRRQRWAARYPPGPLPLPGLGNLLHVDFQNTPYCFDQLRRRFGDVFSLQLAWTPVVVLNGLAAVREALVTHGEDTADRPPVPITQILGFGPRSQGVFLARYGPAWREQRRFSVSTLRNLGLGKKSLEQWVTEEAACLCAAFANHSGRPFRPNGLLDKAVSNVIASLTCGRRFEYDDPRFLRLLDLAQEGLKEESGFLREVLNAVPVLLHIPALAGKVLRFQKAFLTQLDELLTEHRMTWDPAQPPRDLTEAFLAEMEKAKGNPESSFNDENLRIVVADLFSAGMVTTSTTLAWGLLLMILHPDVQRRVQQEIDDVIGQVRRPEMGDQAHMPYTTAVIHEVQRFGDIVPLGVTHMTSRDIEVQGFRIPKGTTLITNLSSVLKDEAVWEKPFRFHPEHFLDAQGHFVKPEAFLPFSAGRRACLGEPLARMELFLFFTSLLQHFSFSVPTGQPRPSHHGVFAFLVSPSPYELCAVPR

CYP1A2 = molecular target: T2, CYP1A2 (Homo sapiens, UniProt P05177); test: Inhibition of CYP1A2 at 10 uM; format: ADME
T2 sequence (P05177 whole entry): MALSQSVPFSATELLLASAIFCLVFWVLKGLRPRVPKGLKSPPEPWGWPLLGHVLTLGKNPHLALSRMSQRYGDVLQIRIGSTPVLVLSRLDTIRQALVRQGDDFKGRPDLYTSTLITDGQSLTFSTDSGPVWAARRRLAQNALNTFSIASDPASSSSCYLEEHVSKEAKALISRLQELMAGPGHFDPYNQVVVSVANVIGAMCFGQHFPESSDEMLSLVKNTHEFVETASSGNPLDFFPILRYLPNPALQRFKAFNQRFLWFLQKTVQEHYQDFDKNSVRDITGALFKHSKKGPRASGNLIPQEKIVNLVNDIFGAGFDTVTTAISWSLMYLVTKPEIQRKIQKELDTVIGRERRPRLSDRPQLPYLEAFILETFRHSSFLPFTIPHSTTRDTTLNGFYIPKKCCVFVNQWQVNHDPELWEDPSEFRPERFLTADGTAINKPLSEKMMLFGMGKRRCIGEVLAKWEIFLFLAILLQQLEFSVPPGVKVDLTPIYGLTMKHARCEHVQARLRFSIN

[10] = AUC (0 to 8 hrs) in po dosed rat; format: ADME, organism-based; design: time < 8 hr, route oral; details: plasma
In short: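 Rats dosed orally; plasma exposure expressed as AUC over 0–8 h.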

Cynomolgus monkey [11] = test: In vivo inhibition of 11beta-HSD1 in cynomolgus monkey lnguinal fat pad assessed as cortisol product at 20 mg/kg, po after 2 hrs by ELISA; format: functional; details: Macaca fascicularis
[12] = molecular target: Voltage-gated inwardly rectifying potassium channel KCNH2 (Homo sapiens, UniProt Q12809); test: Binding affinity to human ERG
Chain of Voltage-gated inwardly rectifying potassium channel KCNH2 (Q12809 whole entry): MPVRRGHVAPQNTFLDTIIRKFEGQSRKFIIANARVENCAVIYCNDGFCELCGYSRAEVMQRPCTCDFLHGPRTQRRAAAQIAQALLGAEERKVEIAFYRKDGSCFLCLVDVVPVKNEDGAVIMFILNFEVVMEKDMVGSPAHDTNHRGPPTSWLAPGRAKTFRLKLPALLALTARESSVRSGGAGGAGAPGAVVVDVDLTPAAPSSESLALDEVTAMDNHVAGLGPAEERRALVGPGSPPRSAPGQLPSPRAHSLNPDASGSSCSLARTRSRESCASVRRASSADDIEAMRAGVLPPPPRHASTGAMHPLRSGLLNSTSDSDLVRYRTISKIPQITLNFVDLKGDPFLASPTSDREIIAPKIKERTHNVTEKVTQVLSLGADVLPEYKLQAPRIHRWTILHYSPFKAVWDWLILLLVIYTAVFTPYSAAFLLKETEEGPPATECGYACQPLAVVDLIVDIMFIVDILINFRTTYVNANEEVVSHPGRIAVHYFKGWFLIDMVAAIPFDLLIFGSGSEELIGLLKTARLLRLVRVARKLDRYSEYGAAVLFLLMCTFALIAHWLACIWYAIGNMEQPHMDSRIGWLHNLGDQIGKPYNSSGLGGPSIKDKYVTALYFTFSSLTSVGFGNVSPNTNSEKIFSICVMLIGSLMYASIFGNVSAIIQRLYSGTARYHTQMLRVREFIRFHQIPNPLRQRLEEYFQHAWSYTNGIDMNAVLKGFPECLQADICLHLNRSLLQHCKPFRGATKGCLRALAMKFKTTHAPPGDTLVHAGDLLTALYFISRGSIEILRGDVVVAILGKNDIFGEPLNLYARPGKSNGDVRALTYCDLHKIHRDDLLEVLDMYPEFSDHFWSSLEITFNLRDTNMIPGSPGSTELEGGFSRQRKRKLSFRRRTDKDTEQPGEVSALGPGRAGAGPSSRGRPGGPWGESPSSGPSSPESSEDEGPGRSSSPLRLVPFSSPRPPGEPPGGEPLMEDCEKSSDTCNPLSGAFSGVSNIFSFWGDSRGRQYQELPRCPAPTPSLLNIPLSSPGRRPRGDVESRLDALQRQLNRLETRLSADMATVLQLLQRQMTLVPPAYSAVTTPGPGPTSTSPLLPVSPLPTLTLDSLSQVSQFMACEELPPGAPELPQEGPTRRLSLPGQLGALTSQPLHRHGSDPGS

Mus musculus [13] = test: Antidiabetic activity in KKAy mouse assessed as reduction of non-fasting plasma glucose level at 100 mg/kg, po qd for 18 days relative to control; format: functional; design: scale not given: the % may be the effect or the level left
In short: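 KKAy mice dosed orally at 100 mg/kg for 18 days alongside vehicle-treated controls; non-fasting blood glucose measured after 18 days; n = 7 mice/group, means ± SEM.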

Mus musculus [14] = test: Antidiabetic activity in KKAy mouse assessed as reduction of AUC of plasma glucose level at 100 mg/kg, po qd for 18 days by oral glucose tolerance test relative to control; format: functional; design: scale not given: the % may be the effect or the level left
Cynomolgus monkey [15] = test: In vivo inhibition of 11beta-HSD1 in cynomolgus monkey liver assessed as cortisol product at 20 mg/kg, po after 2 hrs by ELISA; format: functional; details: Macaca fascicularis

Chain of 11-beta-hydroxysteroid dehydrogenase 1 (Homo sapiens, UniProt P28845) (P28845 whole entry): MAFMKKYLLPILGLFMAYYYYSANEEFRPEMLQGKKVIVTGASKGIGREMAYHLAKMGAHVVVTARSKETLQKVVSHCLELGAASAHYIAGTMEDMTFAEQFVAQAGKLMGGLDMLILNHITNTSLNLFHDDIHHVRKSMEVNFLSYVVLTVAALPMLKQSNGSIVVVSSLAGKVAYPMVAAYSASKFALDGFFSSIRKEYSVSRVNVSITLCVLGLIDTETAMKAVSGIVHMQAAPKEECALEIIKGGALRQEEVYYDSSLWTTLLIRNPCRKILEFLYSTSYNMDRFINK

NC(=O)C12CC3CC(C1)C(NC(=O)C1SCCN1S(=O)(=O)c1ccc(Cl)c(Cl)c1)C(C3)C2 (stereo unspecified)
IC50 [1]: 5 nM
remaining at 0.5 h [2]: 43%
inhibition [3]: 47%

NC(=O)C12CC3CC(C1)C(NC(=O)C1SCCN1S(=O)(=O)c1ccccc1)C(C3)C2 (stereo unspecified)
IC50 [4]: 842 nM

Cc1ccc(S(=O)(=O)N2CCSC2C(=O)NC2C3CC4CC2CC(C(N)=O)(C4)C3)cc1 (stereo unspecified)
bioavailability [5]: 16%
inhibition at 10 µM (CYP3A4): 24%
Cmax [6]: 650 ng/mL
inhibition in vivo at 40 mg/kg (Mus musculus [7]): 51%
CL/F [8]: 43.3 mL/min/kg
inhibition at 10 µM (CYP2C19): 21%
inhibition in vivo at 40 mg/kg (Mus musculus [9]): 51%
inhibition at 10 µM (CYP2D6): 0%
IC50 [1]: 8 nM
IC50 [4]: 57 nM
remaining at 0.5 h [2]: 53%
inhibition [3]: 0%
inhibition at 10 µM (CYP1A2): 0%

COc1ccc(S(=O)(=O)N2CCSC2C(=O)NC2C3CC4CC2CC(C(N)=O)(C4)C3)cc1 (stereo unspecified)
IC50 [4]: 171 nM

NC(=O)C12CC3CC(C1)C(NC(=O)C1SCCN1S(=O)(=O)c1cccc(F)c1)C(C3)C2 (stereo unspecified)
IC50 [4]: 76 nM

NC(=O)C12CC3CC(C1)C(NC(=O)C1SCCN1S(=O)(=O)c1ccc(F)cc1)C(C3)C2 (stereo unspecified)
IC50 [4]: 27 nM

NC(=O)C12CC3CC(C1)C(NC(=O)C1SCCN1S(=O)(=O)c1ccccc1F)C(C3)C2 (mixture of isomers)
IC50 [1]: 4 nM

NC(=O)C12CC3CC(C1)C(NC(=O)C1SCCN1S(=O)(=O)c1ccccc1F)C(C3)C2 (stereo in doubt; 8g (E)) [listing 1 of 2 here]
bioavailability [5]: 32%
inhibition at 10 µM (CYP3A4): 21%
inhibition in vivo at 40 mg/kg (Mus musculus [7]): 67%
AUC(0-t) at 8 h [10]: 1110 ng·h/mL
inhibition in vivo at 20 mg/kg (Cynomolgus monkey [11]): 62%
CL/F [8]: 48.3 mL/min/kg
inhibition at 10 µM (CYP2C19): 25%
Activity [12]: > 100 µM
inhibition in vivo at 40 mg/kg (Mus musculus [9]): 65%
inhibition at 10 µM (CYP2D6): 0%
IC50 [1]: 3 nM
IC50 [4]: 3 nM
Activity (Mus musculus [13]): 28.2%
remaining at 0.5 h [2]: 77%
Activity (Mus musculus [14]): 18.1%
inhibition in vivo at 20 mg/kg (Cynomolgus monkey [15]): 57%
inhibition at 10 µM (CYP1A2): 0%

NC(=O)C12CC3CC(C1)C(NC(=O)C1SCCN1S(=O)(=O)c1ccccc1F)C(C3)C2 (stereo in doubt; 8g (E)) [listing 2 of 2 here]
inhibition [3]: 0%

NC(=O)C12CC3CC(C1)C(NC(=O)[C@H]1SCCN1S(=O)(=O)c1ccccc1F)C(C3)C2 (stereo in doubt; 8g (R) (E))
IC50 [1]: 2 nM

NC(=O)C12CC3CC(C1)C(NC(=O)[C@H]1SCCN1S(=O)(=O)c1ccccc1F)C(C3)C2 (stereo in doubt; 8g (R) (Z))
IC50 [1]: 1340 nM

NC(=O)C12CC3CC(C1)C(NC(=O)[C@@H]1SCCN1S(=O)(=O)c1ccccc1F)C(C3)C2 (stereo in doubt; 8g (S) (E))
IC50 [1]: 12 nM

NC(=O)C12CC3CC(C1)C(NC(=O)[C@@H]1SCCN1S(=O)(=O)c1ccccc1F)C(C3)C2 (stereo in doubt; 8g (S) (Z))
IC50 [1]: 38700 nM

NC(=O)C12CC3CC(C1)C(NC(=O)C1SCCN1S(=O)(=O)c1ccccc1F)C(C3)C2 (stereo in doubt; 8g (Z))
IC50 [1]: 7950 nM

NC(=O)C12CC3CC(C1)C(NC(=O)C1SCCN1S(=O)(=O)c1ccccc1F)C(C3)C2 (stereo in doubt; 8g)
IC50 [1]: 4 nM
IC50 [4]: 4 nM
